Rows were chosen to be rich in hits. Some 1.8% of all compounds tested hit in one or more screens of this group.
CHRM4 PAM = human M4 muscarinic receptor positive allosteric modulators, primary screen, CHO-K1 cells, Fluo-8 calcium fluorescence; Muscarinic acetylcholine receptor M4 (Homo sapiens), P08173; CHO-K1 hM4/Gqi5, ACh EC20; 0% = ACh EC20, 100% = maximal ACh; activation, % at 3 µM; 0.4% of 360,000 active;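 active = activation above its plate's cutoff, the mean activation of sample wells plus 3 SD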
CHRM4 antagonist = human M4 muscarinic receptor antagonists, primary screen, CHO cells, Fluo-8 calcium fluorescence. 0.73% of 360,000 active. CHO-hM4 cells, ACh EC80. Muscarinic acetylcholine receptor M4 (Homo sapiens), P08173. inhibition, % at 3 µM;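 active = inhibition above its plate's cutoff, the mean inhibition of sample wells plus 3 SD, cut at about 27% in these data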;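 also: 0% = acetylcholine EC80 with DMSO and 100% = DMSO without agonist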
CHRM5 antagonist = human M5 muscarinic receptor antagonists, primary screen, CHO cells, Fluo-8 calcium fluorescence; inhibition, % at 3 µM; Muscarinic acetylcholine receptor M5 (Homo sapiens), P08912; 0.59% of 360,000 active; CHO-hM5 cells, ACh EC80;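 active = inhibition above a per-plate cutoff, the mean of that plate's test compounds plus 3 SD, cut at about 27% in these data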;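 also: 0% = acetylcholine EC80 with DMSO and 100% = DMSO without agonist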
Target sequence (P08912 whole entry, looked up): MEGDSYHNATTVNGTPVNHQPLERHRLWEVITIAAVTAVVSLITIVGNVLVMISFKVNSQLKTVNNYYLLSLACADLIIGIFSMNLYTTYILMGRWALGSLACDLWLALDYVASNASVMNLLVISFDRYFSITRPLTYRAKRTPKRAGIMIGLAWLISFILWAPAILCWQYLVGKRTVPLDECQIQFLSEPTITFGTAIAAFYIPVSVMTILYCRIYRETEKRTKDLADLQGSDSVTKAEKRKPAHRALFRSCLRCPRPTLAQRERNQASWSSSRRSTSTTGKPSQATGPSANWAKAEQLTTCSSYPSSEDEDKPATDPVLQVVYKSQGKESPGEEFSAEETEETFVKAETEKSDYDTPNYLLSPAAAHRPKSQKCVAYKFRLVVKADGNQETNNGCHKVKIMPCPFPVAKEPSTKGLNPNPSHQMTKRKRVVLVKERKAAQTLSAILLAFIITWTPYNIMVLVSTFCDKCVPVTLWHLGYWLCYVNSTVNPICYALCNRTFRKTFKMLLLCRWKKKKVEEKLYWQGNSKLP
M5 PAM = human M5 muscarinic receptor positive allosteric modulators, primary screen, CHO-K1 cells, Fluo-8 calcium fluorescence | Muscarinic acetylcholine receptor M5 (Homo sapiens), P08912 | CHO-K1 hM5, ACh EC20 PAM; 0% = ACh EC20, 100% = ACh EC100 | activation, % at 3 µM | 0.3% of 360,000 active | AID 624038, 2012;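 active = activation above the run cutoff, the mean activation of all test compounds plus 3 SD, cut at about 18% in these data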
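Assay system: CHO-K1 hM5 cells. Also added: acetylcholine at EC20 concentration, added after compound. Dosing: 3 µM, single dose. Times: compound preincubation 140 s before EC20 acetylcholine addition. Signal: Fluo-8 calcium fluorescence. Measure: % activation relative to EC20 and EC100 ACh responses. Repeats: singlicate, one well per test compound.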
M4 ag = human M4 muscarinic receptor agonists, primary screen, CHO-K1 cells, Fluo-8 calcium fluorescence | Muscarinic acetylcholine receptor M4 (Homo sapiens), P08173 | 0.14% of 360,000 active | activation, % at 3 µM | CHO-K1 hM4/Gqi5; vehicle 0%, full acetylcholine response 100% | AID 624127, 2012;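 active = activation above the run mean over all test wells plus 3 SD, cut at about 32% in these data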;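 also: peak over basal fluorescence ratio per well then scaled between controls; 0% = DMSO wells and 100% = acetylcholine at EC100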
M5 ag = human M5 muscarinic receptor agonists, primary screen, CHO-K1 cells, Fluo-8 calcium fluorescence. Muscarinic acetylcholine receptor M5 (Homo sapiens), P08912. CHO-K1 hM5 cells; 0% DMSO wells, 100% maximal acetylcholine response. activation, % at 3 µM. 0.19% of 360,000 active. AID 624037, 2012;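 active = activation above the run's mean over test compounds plus 3 SD, cut at about 23% in these data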;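 also: signal is peak over basal fluorescence ratio across the kinetic read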
Active calls of the source: *.

SMILES	CHRM4 PAM	CHRM4 antagonist	CHRM5 antagonist	M5 PAM	M4 ag	M5 ag
CNc1cc(Cl)c2nonc2c1[N+](=O)[O-]	-6.2	34.0*	15.2	-7.3	-1.8	-5.5
CC1=CC(=O)OC2CC3OC4C[C@@H](C)C5OC6CC7O[C@]8(C)C/C=C\C9OC%10CC%11OC(CC(C)C%12OCCO%12)CC(O)[C@]%11(C)OC%10CC9OC8C[C@]7(C)O[C@]6(C)CCC5OC4C[C@]3(C)OC12 (some centres not stated)	-4.2	4.7	2.9	9.8	-0.5	6.7
Cc1nn(Cc2ccccc2)c(Cl)c1C(=O)NC1CCCc2ccccc21 (configuration not stated)	-12.7	4.7	8.6	-16.3	4.9	-4.6
CCc1ccc(N2C(=O)NC(=O)/C(=C\c3cc(C)n(-c4cc(C(=O)O)cc(C(=O)O)c4)c3C)C2=O)cc1	18.4*	-14.3	-2.5	5.7	2.2	-0.9
CCOC(=O)c1ccc(NC(=O)N2C[C@@H]3C[C@@H](C2)c2cccc(=O)n2C3)cc1	-14.2	68.8*	3.1	-9.4	0.2	-0.5
COc1cc(Br)cc(CN2CCN(C)CC2)c1O	-14.4	41.0*	9.8	-19.8	0.7	-6.3
CCC(CO)(C(=O)OC1CC2CCC(C1)N2C)c1ccccc1 (configuration not stated)	-17.3	99.6*	99.2*	-32.8	0.6	-16.3
CCN(CC)CCCOC(=O)C(OC)(c1ccccc1)c1ccccc1	-19.9	53.4*	56.0*	-22.7	0.7	-7.1
CC12C=CC(=O)C=C1CCC1C2C(O)CC2(C)C1CCC2(C)O (configuration not stated)	3.1	-7.5	12.9	-4.1	1.1	3.7
CC(C)(C)c1nc(NCc2ccc3c(c2)OCO3)c2nnn(Cc3ccccc3Cl)c2n1	28.5*	-3.1	1.2	-3.1	0.7	-1.3
CCN1CCN(CC(c2ccccc2)c2ccccc2)CC1	-11.1	20.9	35.8*	-33.6	1.6	-20.4
CCCNC(=O)N1[C@H]2CC[C@@H]1C(C(=O)OC)=C(c1ccccc1)C2	4.7	-1.2	10.5	-0.9	1.0	-1.1
CCCCn1c(=O)c(C(=O)Nc2ncccc2C)c(O)c2ccccc21	-6.5	5.5	4.0	-2.1	33.4*	8.7
CC(=O)N1CCC(N2CCCC(C(=O)c3cccc(Cl)c3)C2)CC1 (configuration not stated)	-21.5	26.6*	17.6	-16.2	0.6	-10.5
O=c1[nH]c2ccccc2n1C1CCN(C(c2cccs2)c2nnnn2Cc2ccccc2)CC1 (configuration not stated)	-5.2	14.2	6.7	-9.3	9.5	2.1
COC(=O)C1=C(c2cccc(C#N)c2)C[C@@H]2CC[C@H]1N2C(=O)NCCOc1ccc(OC)cc1	9.0	7.3	5.1	-1.8	-0.1	-0.3
CCCCCCn1c(=O)c(C(=O)Nc2ncccc2C)c(O)c2ccccc21	-1.5	0.8	-2.3	2.8	1.2	1.3
CCCC[N+]12CCC(CC1)C(C(O)(c1ccccc1)c1ccccc1)C2 (configuration not stated)	-33.7	20.1	7.8	-23.0	-0.1	-22.0
Cc1ccc(C[n+]2c(-c3ccc(C)cc3)cc(-c3ccc(C)cc3)cc2-c2ccc(C)cc2)cc1	-3.2	21.4	37.4*	-29.1	19.1	2.6
N#CC(Br)Br	-0.6	-9.0	5.0	1.9	0.9	4.9
CCOC(C(=O)OCCC[N+](C)(CC)CC)(c1ccccc1)c1ccccc1	-14.0	21.1	55.5*	-21.9	0.6	-6.0
CN1CCN(CCOC2c3ccccc3CSc3ccc(Cl)cc32)CC1 (configuration not stated)	-42.8	83.5*	54.3*	-17.4	10.9	-2.2

Screening results deposited in PubChem by The Scripps Research Institute Molecular Screening Center.
